Laboratory results from PubChem BioAssay AID743256 (The Scripps Research Institute Molecular Screening Center, 2014).
In all, about 2,900 compounds went through this assay and about 1,300 (45%) were called active. The set was probably picked from earlier hits. Only a sample is shown. A number with no mark means an inactive call.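 The calls were made as follows: active = mean inhibition over the triplicate runs exceeds the activity threshold set in the earlier primary screen (cut at about 20% in these data); inactive = the rest.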

Molecular target: Disintegrin and metalloproteinase domain-containing protein 10 (Homo sapiens) (UniProt O14672)
Sequence (O14672 214-748 limits assumed): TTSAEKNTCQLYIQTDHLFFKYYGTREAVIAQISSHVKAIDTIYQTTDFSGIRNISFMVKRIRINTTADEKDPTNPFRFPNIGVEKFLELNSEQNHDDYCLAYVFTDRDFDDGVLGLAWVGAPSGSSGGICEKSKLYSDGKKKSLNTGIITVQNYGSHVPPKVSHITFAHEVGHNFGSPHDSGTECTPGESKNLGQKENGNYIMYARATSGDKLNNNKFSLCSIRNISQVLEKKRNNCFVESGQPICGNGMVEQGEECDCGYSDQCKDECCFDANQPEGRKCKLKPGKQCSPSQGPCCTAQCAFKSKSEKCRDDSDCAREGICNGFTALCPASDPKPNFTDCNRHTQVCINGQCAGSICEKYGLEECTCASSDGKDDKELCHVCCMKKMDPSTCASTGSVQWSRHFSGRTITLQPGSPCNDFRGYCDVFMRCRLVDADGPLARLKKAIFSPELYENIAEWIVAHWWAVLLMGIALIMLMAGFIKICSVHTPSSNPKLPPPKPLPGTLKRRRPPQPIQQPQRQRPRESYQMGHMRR
Assay: blockers of ADAM10 peptide cleavage – biochemical, FRET, human ADAM10, counter-screen for ADAM17 exosite inhibitor project (AID 743256);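 also: 0% = DMSO wells and 100% = marimastat wells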
Conditions: recombinant ADAM10, EDANS/DABCYL FRET peptide cleavage, 3 h; at 6.95 µM; stronger effect = higher value
Procedure, shortened: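 Test system – ADAM10 · Amount – enzyme 2X stock at 20 nM · Read-out – percent inhibition scaled between DMSO and marimastat control wells · Compound dosing – one dose · Measured by – FRET fluorescence readout · Timing – Compound–enzyme preincubation 30 min, then 3 h substrate cleavage, both 25 °C · Control set – 1 µM marimastat (high) and DMSO (low)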

| SMILES | inhibition |
| --- | --- |
| NNC(=O)C1CCCn2c1nc1sc3c(c1c2=O)CCCC3 (stereo not given) | -9.79% |
| CCOc1ccc(Nc2nc(Cc3nnc(SCC(=O)c4ccc(C)cc4)o3)cs2)cc1 | 17.9% |
| Cc1ccc(OCc2nnc(SC/C=C/c3ccccc3)n2Cc2ccco2)cc1 | 18.7% |
| COc1cccc(NC(=O)C2C(c3ccccc3)C2(Cl)Cl)c1 (stereo not given) | 34.2% (active) |
| Cc1ccc(-n2c(COc3ccccc3)nnc2SCC(=O)Nc2ccc3c(c2)OCCO3)cc1 | 25.8% (active) |
| COc1ccc([C@@H]2[C@@H]3C(=O)N(C(C)(C)C)C(=O)[C@@H]3[C@]3(Cc4ccccc4)C(=O)N(c4cccc(Br)c4)C(=O)N23)cc1 | 28.6% (active) |
| CC(=O)Nc1ccc(S(=O)(=O)Oc2ccc(Br)cc2C(=S)N2CCOCC2)cc1 | 13.5% |
| C=CC[C@H](CC(=O)N(CCO)Cc1ccccc1)C(=O)N[C@@H](COC(=O)[C@@H](CC=C)Cc1ccc(F)cc1)Cc1ccccc1 | 25.1% (active) |
| O=C(COC(=O)CCCSc1nc2ccccc2[nH]1)Nc1ccc(Oc2ccccc2)cc1 | 39.3% (active) |
| C[C@@H]1CN([C@H](C)CO)C(=O)c2cc(-c3ccc(F)cc3)cnc2O[C@H]1CN(C)C(=O)c1ccc(F)cc1 | 12.7% |
| Cc1ccc(-c2nnc(SCC(=O)Nc3ccc(Oc4ccccc4)cc3)n2Cc2ccco2)cc1 | 30.9% (active) |
| C=CCC[C@@H](Cc1ccc(F)cc1)C(=O)OC[C@H](Cc1c[nH]c2ccccc12)NC(=O)[C@@H](CC=C)CC(=O)N(CCO)Cc1ccccc1 | 35.2% (active) |
| Cc1cc(C)cc(NS(=O)(=O)c2ccc(Oc3ncc(C(F)(F)F)cc3Cl)cc2)c1 | 39% (active) |
| O=C(CN1CCN(c2nc(-c3ccccc3)cs2)CC1)NCc1ccc2c(c1)OCO2 | 24.1% (active) |
| CC(C)(C)c1ccc(S(=O)(=O)NCC2CCN(C(=O)C(=O)c3cc4ccccc4o3)CC2)cc1 | 24.1% (active) |
| CCOc1ccc(N2C(=O)CC(N(CCc3ccc(OC)c(OC)c3)C(=S)Nc3ccccc3)C2=O)cc1 (stereo not given) | 4.08% |
| COc1ccc(CC(=O)c2ccc(O)cc2O)cc1OC | 6.86% |
| Cc1ccc(C)c(NC(=S)NNC(=S)Nc2ccc(C(C)C)cc2)c1 | 32.5% (active) |
| O=C(CC1SC(=Nc2ccccc2)N(Cc2ccccn2)C1=O)Nc1cccc(Cl)c1 (stereo not given) | 35% (active) |
| Cc1ccc(OCCOCCOc2ccc(Br)cc2/C=N\NC(=O)c2ccncc2)cc1 | 13.6% |
| COc1cccc(/C=N/NC(=O)c2cccc([N+](=O)[O-])c2)c1OS(=O)(=O)c1ccc(C)cc1 | 27.1% (active) |
| Cc1ccc(S(=O)(=O)NCCSc2ccccc2)cc1[N+](=O)[O-] | 6.91% |
| COc1cc(NC(=O)CCS(=O)(=O)c2ccc3c(c2)oc(=O)n3C)cc(OC)c1 | 11.3% |
| COC(C(=O)Nc1ccc(S(=O)(=O)Nc2ccc(C)c(C)c2)cc1)c1ccccc1 (stereo not given) | 29.4% (active) |
| COc1cccc(CNc2nc(C(F)(F)F)nc3ccccc23)c1 | 8.29% |
| O=C(COc1ccc(Cl)cc1)N1CCN(c2cccc(C(F)(F)F)c2)CC1 | 18.6% |
| CC(C)Oc1cc(F)ccc1-c1cc(C(=O)Nc2cccc(Cl)c2)[nH]n1 | 25.8% (active) |

| SMILES | inhibition |
| --- | --- |
| COc1ccc(Cn2cc(CN3CCS(=O)(=O)N(Cc4ccc(-c5cccc(Cl)c5)cc4)C(C)C3=O)nn2)cc1 (stereo not given) | 18% |
| CCCN(CC(=O)NC(=O)NC1CCCCC1)CC(=O)Nc1cc(Cl)ccc1Cl | 43.7% (active) |
| CCOC(=O)c1cccc(NC(=O)CN(C)S(=O)(=O)c2ccc(-c3cocn3)s2)c1 | 4.04% |
| COc1ccc(Cl)cc1NC(=O)COC(=O)C(CC(C)C)N1C(=O)C2CC=CCC2C1=O (stereo not given) | 17.9% |
| O=C(CSc1nc(-c2ccccc2)cs1)Nc1cccc([N+](=O)[O-])c1 | 24.3% (active) |
| CC(=O)Nc1ccc(S(=O)(=O)N2CCN(CCCOc3cc(C)ccc3C)CC2)cc1 | 12.4% |
| O=C(Cc1ccc(Cl)c(Cl)c1)Nc1ccc(SC(F)F)cc1 | 43.3% (active) |
| COC(=O)c1c(C)[nH]c(C(=O)/C=C/c2ccc(Cl)cc2)c1C | -38.4% |
| CCOc1ccccc1C1CC(c2cccc(NS(C)(=O)=O)c2)=NN1C(=O)c1ccccc1 (stereo not given) | -1.35% |
| S=C(NCc1ccc(Cl)cc1)NC12CC3CC(CC(C3)C1)C2 | 22.6% (active) |
| Cn1c(=O)c2c(nc(N/N=C/c3cccs3)n2Cc2ccc(Br)cc2)n(C)c1=O | -80.2% |
| Cn1nc(C(F)(F)F)c(C(=O)Nc2cccc(C(F)(F)F)c2)c1SCc1ccc(Cl)cc1 | 37.8% (active) |
| CC(C)C(=O)Nc1cccc(NC(=S)NC(=O)C(c2ccccc2)c2ccccc2)c1 | 31.3% (active) |
| CCCn1nc(C(=O)NNC(=O)CSCC(=O)Nc2cc(C)on2)c2ccccc2c1=O | -0.39% |
| C=CC(COCc1ccccc1)N(CC(=O)OC)S(=O)(=O)c1cc(Br)ccc1OC (stereo not given) | 13.2% |
| COc1ccc(S(=O)(=O)N2CCN(C(C)C(=O)Nc3ccc(C(C)C)cc3)CC2)cc1 (stereo not given) | 20.5% (active) |
| O=C(CSc1nnc(Nc2ccccc2)s1)Nc1cccnc1Cl | 10.6% |
| O=C1NC(=O)C(c2ccc(Cl)cc2)N1 (stereo not given) | 6.62% |
| CC[C@@]12C(=O)N(c3ccccc3)C(=O)N1[C@H](c1ccc(Br)cc1)[C@@H]1C(=O)N(C(C)(C)C)C(=O)[C@@H]12 | 6.71% |
| C=CCOc1ccccc1/C=N/NC(=O)Cc1ccccc1 | -0.63% |
| O=C(c1ccccc1)N1CCN(c2ccc([N+](=O)[O-])c(NCc3ccco3)c2)CC1 | 14.8% |
| FC(F)(F)Oc1ccccc1C(c1nnnn1C1CCCCC1)N1CCN(C/C=C/c2ccccc2)CC1 (stereo not given) | 17.1% |
| O=C(Cc1ncc(C(F)(F)F)cc1Cl)Nc1cccc(Br)c1 | 6.87% |
| O=C(CSc1nc(Nc2ccccc2)nc(N2CCOCC2)n1)Nc1cc(Cl)ccc1O | 33.4% (active) |
| CCOc1ccccc1CNS(=O)(=O)c1cc(-c2cc(C)no2)ccc1C | 1.34% |
| CC(C)(C)N1C(=O)[C@H]2[C@@H](c3ccc(Br)cc3)N3C(=O)N(c4cccc(Cl)c4)C(=O)[C@@]3(C)[C@H]2C1=O | 22.2% (active) |
| COc1ccc(S(=O)(=O)Nc2ccc(O)c(Sc3nc4ccccc4s3)c2)cc1 | 20.5% (active) |

| SMILES | inhibition |
| --- | --- |
| COc1ccc(C(=O)NN2C(=O)C3C(c4ccccc4)C=CC(c4ccccc4)C3C2=O)cc1 (stereo not given) | 25.6% (active) |
| N#C/C(=C/c1ccc(N2CCCCC2)o1)C(=O)NCCc1c[nH]c2ccccc12 | 23.4% (active) |
| COc1ccc(C(=O)C2CCCN(S(=O)(=O)c3cccc(C)c3)C2)c(C)c1 (stereo not given) | 11.7% |
| Cc1ccc(/C=N/NC(=O)CSc2nc3ccccc3o2)cc1 | 5.15% |
| Cc1ccc(-c2n[nH]c(=S)n2/N=C/c2cc3c(cc2[N+](=O)[O-])OCO3)cc1 | 4.16% |
| CC1(Cc2cccc(C#N)c2)C(=O)Nc2ccc(-c3cccc(C(F)(F)F)c3)cc21 (stereo not given) | 36.6% (active) |
| CCCCCC(=O)N1C[C@H](O)[C@@H](n2cc(COC(=O)c3ccccc3)nn2)C[C@@H]1c1ccc(C)cc1 | 22.1% (active) |
| Cc1onc(C(=O)NN)c1-c1csc(COc2ccccc2)n1 | -5.47% |
| Cc1cc(C)cc(NC(=S)NCCc2c[nH]c3ccccc23)c1 | 14% |
| O=C(OCc1ccc(-c2ccccc2)cc1)c1cccc(O)c1 | 22.9% (active) |
| CN(C(=O)c1cccc(NC(=O)Cc2cccc([N+](=O)[O-])c2)c1)C1CCCCC1 | 19.9% (active) |
| COc1ccc(CN(C)C(=O)CC(c2ccccc2)c2ccccc2)cc1 | 7.1% |
| Clc1ccc(C(Cn2ccnc2)OCc2ccsc2Cl)c(Cl)c1 (stereo not given) | 22.7% (active) |
| NS(=O)(=O)c1ccc(NC(=O)COC(=O)C2(c3ccc(F)cc3)CCCC2)cc1 | 24.3% (active) |
| Cc1ccccc1C(=O)Nc1ccccc1Sc1ccccc1 | 10.7% |
| Cn1nc(C(F)(F)F)c2cc(NC(=O)OCC(C)(C)C)sc21 | 13% |
| O=C(CSCc1ccc(Br)cc1)Nc1ccc(S(=O)(=O)N2CCCCCC2)cc1 | 23% (active) |
| COc1ccc(C(N)c2csc(NC(=O)Nc3cccc(C(F)(F)F)c3)n2)cc1 (stereo not given) | 14.4% |
| CN(C)S(=O)(=O)c1cccc(NC(=O)COC(=O)C2(c3ccccc3F)CCCC2)c1 | 28% (active) |
| CCOC(=O)c1c(Cc2ccc(Cl)cc2)c[nH]c1C | 19.5% |
| CC(C)(C)OC(=O)CNC(=O)c1[nH]cnc1C(=O)N[C@@H](Cc1ccccc1)C(=O)OCc1ccccc1 | 42.9% (active) |
| N/C(Cc1ccc([N+](=O)[O-])cc1)=N\OC(=O)COc1ccc2ccccc2c1 | 11.5% |
| O=C1/C(=C\c2ccsc2)NC(=S)N1c1ccccc1 | 10.1% |
| C#CCN(C[C@H]1[C@H](OC(=O)NC2CCCC2)[C@H](OC(=O)NC2CCCC2)C[C@H]2C(=O)N(c3ccccc3)C(=O)[C@@H]12)S(=O)(=O)c1ccc(C)cc1 | 19.1% |
| Cc1nnc(SCC(=O)Nn2cnnc2)s1 | -7.63% |
| CS(=O)(=O)Nc1cccc(C2=NN(S(=O)(=O)c3ccccc3)C(c3cccs3)C2)c1 (stereo not given) | 11.9% |
